{"source": "ChEMBL document CHEMBL4020721", "about": "(Eur J Med Chem, 2017)", "key": {"[1]": {"experiment": "Drug recovery in human liver microsomes at 1 uM measured after 30 mins by LC-MS/MS analysis", "format": "ADME, microsome", "conditions": "liver microsomes, read-out: Drug recovery", "in_short": "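Liver microsomes (0.5 mg/ml) were incubated with 1 µM compound at 37°C in 100 mM phosphate buffer pH 7.4 without NADPH for 30 min. Reactions were quenched with acetonitrile/tinidazole internal standard and analysed by LC-MS/MS. Recovery (%) was taken from the compound/internal standard peak area ratio.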"}, "CYP2C9": {"biological_target": "CYP2C9 (Homo sapiens, UniProt P11712)", "sequence (P11712 whole entry)": "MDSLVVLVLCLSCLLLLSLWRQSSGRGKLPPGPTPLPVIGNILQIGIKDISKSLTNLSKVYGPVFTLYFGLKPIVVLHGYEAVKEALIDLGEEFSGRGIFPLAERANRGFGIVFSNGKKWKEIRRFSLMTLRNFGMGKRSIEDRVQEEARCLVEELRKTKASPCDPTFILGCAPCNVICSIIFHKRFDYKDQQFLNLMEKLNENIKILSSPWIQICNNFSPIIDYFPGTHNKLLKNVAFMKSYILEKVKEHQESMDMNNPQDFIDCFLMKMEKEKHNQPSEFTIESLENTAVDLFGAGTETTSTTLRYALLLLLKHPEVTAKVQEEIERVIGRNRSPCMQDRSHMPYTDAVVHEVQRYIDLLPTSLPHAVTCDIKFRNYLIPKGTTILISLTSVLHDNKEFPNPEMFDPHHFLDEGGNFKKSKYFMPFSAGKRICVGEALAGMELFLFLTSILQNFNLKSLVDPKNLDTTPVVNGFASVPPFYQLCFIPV", "experiment": "Reversible inhibition of CYP2C9 in human liver microsomes at 10 uM after 20 mins by in presence of NADPH LC-MS/MS analysis", "format": "ADME", "conditions": "liver microsomes"}, "CYP1A2": {"biological_target": "T1, CYP1A2 (Homo sapiens, UniProt P05177)", "T1 sequence (P05177 whole entry)": "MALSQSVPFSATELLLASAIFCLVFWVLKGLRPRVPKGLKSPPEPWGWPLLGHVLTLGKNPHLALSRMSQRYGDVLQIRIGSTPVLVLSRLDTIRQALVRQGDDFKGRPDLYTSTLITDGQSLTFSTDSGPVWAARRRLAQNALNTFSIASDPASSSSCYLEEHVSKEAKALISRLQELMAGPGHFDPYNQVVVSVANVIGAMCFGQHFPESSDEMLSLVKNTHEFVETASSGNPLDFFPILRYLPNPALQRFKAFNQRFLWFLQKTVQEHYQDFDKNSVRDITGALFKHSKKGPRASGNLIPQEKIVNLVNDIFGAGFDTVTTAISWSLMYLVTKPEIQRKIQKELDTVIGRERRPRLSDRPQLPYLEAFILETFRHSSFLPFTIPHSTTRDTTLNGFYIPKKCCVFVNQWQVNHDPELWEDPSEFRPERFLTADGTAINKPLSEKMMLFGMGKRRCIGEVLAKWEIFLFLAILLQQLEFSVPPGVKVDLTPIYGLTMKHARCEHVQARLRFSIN", "experiment": "Reversible inhibition of CYP1A2 in human liver microsomes at 10 uM after 20 mins in presence of NADPH by LC-MS/MS analysis", "format": "ADME"}, "CYP2C19": {"biological_target": "CYP2C19 (Homo sapiens, UniProt P33261)", "sequence (P33261 whole entry)": "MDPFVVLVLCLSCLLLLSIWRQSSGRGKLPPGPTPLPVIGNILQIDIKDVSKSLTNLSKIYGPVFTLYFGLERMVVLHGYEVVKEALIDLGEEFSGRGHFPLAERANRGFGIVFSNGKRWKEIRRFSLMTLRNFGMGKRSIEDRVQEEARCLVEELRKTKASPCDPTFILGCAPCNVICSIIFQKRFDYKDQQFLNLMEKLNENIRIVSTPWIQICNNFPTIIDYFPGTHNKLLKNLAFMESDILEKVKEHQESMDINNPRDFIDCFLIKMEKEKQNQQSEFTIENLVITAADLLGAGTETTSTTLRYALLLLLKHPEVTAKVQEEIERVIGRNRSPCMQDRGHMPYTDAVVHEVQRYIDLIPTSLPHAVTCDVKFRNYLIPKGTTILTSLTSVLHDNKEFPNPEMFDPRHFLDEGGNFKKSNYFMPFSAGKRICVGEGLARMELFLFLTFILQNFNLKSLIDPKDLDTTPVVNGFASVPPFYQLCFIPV", "experiment": "Time dependent irreversible inhibition of CYP2C19 in human liver microsomes at 10 uM preincubated with compound followed by NADPH addition by LC-MS/MS analysis", "format": "ADME", "in_short": "(§1)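 HLM (0.2 mg/ml) with 10 µM compound were preincubated 0, 5, 10 or 20 min at 37°C with 1 mM NADPH or PBS. Substrate cocktail (halved concentrations) plus NADPH was then added for 10 min. Metabolites were measured by LC-MS/MS. Kobs is the slope of relative activity versus preincubation time.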"}, "CYP2D6": {"biological_target": "CYP2D6 (Homo sapiens, UniProt P10635)", "sequence (P10635 whole entry)": "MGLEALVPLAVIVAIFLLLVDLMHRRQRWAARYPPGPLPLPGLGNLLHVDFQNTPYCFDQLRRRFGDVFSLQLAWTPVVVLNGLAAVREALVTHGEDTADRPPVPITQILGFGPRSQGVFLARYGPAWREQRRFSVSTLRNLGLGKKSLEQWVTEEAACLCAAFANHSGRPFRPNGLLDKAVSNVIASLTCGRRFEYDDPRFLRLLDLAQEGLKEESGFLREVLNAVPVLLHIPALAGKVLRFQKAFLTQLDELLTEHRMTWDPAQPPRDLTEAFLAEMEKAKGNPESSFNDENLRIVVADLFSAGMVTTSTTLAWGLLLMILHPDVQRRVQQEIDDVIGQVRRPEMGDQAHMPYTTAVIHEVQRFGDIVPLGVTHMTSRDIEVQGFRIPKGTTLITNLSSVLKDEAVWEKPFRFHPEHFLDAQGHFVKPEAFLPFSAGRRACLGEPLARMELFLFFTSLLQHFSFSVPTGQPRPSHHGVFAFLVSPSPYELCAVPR", "experiment": "Time dependent irreversible inhibition of CYP2D6 in human liver microsomes at 10 uM preincubated with compound followed by NADPH addition by LC-MS/MS analysis", "format": "ADME", "conditions": "liver microsomes", "in_short": "as §1"}, "Rattus norvegicus": {"system": "Rattus norvegicus", "experiment": "Oral bioavailability in Sprague-Dawley rat plasma at 6 mg/kg by UPLC-MS/MS analysis", "format": "ADME, organism-based", "conditions": "in vivo", "in_short": "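Male Sprague-Dawley rats (180-220 g) were fasted overnight with free access to water. Dosing was intravenous (n=2) or oral at 6 mg/kg (n=3). Heparinized blood was drawn from 0 to 1440 min. Plasma was frozen at -20°C, then precipitated with acetonitrile containing internal standard, centrifuged and analysed by UPLC-MS/MS.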"}, "[2]": {"biological_target": "ALK tyrosine kinase receptor (Homo sapiens, UniProt Q9UM73)", "sequence (Q9UM73 whole entry)": "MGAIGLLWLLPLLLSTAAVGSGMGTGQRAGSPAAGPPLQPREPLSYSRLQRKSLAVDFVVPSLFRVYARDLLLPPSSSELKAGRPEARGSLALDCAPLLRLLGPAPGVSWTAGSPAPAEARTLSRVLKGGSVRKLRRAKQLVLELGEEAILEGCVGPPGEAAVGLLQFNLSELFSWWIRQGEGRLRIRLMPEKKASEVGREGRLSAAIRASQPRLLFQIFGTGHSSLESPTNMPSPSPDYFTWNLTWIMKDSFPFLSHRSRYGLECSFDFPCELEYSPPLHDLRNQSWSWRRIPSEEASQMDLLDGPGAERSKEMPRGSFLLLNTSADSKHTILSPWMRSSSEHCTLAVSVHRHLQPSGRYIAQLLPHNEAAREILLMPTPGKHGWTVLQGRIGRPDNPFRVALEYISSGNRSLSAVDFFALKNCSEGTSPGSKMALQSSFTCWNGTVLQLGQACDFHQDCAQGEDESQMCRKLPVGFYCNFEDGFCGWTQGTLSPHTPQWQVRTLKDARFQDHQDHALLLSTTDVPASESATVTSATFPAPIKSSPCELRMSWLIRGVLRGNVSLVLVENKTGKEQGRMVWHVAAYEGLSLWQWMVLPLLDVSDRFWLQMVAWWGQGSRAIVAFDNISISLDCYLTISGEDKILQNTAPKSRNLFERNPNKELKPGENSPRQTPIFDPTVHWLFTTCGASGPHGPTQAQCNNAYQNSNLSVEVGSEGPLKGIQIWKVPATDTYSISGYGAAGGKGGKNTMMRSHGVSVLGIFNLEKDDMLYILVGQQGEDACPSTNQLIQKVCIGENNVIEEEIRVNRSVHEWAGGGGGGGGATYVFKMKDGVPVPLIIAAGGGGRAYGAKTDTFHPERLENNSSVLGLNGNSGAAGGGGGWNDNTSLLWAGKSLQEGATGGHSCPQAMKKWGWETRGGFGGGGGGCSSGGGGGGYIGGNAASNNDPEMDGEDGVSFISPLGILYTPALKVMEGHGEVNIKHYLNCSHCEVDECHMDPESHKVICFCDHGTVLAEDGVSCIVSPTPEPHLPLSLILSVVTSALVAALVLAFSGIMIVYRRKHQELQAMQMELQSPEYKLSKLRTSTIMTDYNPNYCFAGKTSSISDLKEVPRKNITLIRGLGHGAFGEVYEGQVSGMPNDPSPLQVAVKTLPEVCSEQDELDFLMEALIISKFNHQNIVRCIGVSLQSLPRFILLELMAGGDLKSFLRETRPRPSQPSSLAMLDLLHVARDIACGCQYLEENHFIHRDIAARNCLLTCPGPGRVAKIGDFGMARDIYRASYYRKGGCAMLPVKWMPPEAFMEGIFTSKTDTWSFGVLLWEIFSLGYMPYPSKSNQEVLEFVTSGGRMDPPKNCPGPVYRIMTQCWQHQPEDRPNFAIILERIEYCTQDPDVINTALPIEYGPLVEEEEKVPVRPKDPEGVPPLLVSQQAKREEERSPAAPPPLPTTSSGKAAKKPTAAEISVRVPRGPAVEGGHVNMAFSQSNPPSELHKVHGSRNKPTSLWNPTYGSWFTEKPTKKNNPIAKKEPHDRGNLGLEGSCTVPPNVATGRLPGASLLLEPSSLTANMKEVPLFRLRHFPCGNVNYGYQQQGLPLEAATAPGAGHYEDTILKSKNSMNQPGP", "experiment": "Inhibition of ALK (unknown origin) using FAM-labeled peptide as substrate preincubated for 5 to 10 mins followed by substrate/ATP addition measured after 30 to 60 mins by mobility shift assay", "in_short": "(§2)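 Caliper mobility-shift assay with FAM-labeled peptide substrate. Buffer: 50 mM HEPES pH 7.5, 0.0015% Brij-35, 10 mM MgCl2, 2 mM DTT, with kinase-specific enzyme levels. […] Incubation was 30-60 min at 28°C, stopped with EDTA buffer. Read-out was % conversion.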"}, "[3]": {"biological_target": "Vascular endothelial growth factor receptor 2 (Homo sapiens, UniProt P35968)", "sequence (P35968 whole entry)": "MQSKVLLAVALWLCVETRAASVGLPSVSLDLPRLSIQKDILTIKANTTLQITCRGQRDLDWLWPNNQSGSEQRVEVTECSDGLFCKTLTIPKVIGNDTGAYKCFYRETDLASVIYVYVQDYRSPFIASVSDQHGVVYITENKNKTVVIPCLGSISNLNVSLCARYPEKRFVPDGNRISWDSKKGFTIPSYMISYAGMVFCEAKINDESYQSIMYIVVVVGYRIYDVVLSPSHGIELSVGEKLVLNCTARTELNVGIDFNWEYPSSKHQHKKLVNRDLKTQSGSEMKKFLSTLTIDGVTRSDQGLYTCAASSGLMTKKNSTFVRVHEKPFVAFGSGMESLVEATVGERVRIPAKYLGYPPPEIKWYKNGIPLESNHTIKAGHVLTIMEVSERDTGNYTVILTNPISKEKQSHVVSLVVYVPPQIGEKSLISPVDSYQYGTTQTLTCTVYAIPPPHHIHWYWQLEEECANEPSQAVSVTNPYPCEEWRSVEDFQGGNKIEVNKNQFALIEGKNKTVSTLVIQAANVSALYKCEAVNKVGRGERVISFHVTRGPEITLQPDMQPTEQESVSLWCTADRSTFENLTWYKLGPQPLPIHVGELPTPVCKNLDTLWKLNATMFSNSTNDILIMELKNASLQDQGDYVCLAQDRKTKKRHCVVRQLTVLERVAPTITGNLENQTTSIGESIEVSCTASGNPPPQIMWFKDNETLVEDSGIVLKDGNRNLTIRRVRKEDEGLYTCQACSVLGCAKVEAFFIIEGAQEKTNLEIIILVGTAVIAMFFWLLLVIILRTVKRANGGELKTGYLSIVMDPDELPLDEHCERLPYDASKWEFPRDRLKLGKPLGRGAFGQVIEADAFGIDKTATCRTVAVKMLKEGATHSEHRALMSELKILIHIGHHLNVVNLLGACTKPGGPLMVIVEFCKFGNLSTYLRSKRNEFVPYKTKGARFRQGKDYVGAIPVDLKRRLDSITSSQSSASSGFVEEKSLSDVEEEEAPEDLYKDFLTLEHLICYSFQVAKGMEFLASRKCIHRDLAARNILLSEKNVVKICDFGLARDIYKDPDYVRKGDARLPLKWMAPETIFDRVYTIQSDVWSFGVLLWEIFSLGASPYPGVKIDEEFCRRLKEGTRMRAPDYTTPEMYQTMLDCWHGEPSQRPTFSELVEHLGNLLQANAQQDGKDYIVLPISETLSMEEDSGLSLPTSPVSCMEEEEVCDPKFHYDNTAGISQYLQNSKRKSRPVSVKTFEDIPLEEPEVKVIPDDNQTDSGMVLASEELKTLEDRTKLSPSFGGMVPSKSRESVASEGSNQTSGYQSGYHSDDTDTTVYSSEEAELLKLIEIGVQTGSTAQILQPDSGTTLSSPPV", "experiment": "Inhibition of VEGFR2 (unknown origin) using FAM-labeled peptide as substrate preincubated for 5 to 10 mins followed by substrate/ATP addition measured after 30 to 60 mins by mobility shift assay", "in_short": "as §2"}, "Ephrin type-A receptor 2": {"biological_target": "Ephrin type-A receptor 2 (Homo sapiens, UniProt P29317)", "experiment": "Inhibition of EPHA2 (unknown origin) using FAM-labeled peptide as substrate preincubated for 5 to 10 mins followed by substrate/ATP addition measured after 30 to 60 mins by mobility shift assay", "in_short": "as §2"}, "[4]": {"biological_target": "Insulin-like growth factor 1 receptor (Homo sapiens, UniProt P08069)", "experiment": "Inhibition of IGF1R (unknown origin) using FAM-labeled peptide as substrate preincubated for 5 to 10 mins followed by substrate/ATP addition measured after 30 to 60 mins by mobility shift assay", "in_short": "as §2"}, "[5]": {"biological_target": "Fibroblast growth factor receptor 1 (Homo sapiens, UniProt P11362)", "experiment": "Inhibition of FGFR1 (unknown origin) using FAM-labeled peptide as substrate preincubated for 5 to 10 mins followed by substrate/ATP addition measured after 30 to 60 mins by mobility shift assay", "in_short": "as §2"}, "SNU-5 [6]": {"system": "SNU-5", "experiment": "Antitumor activity against human SNU5 cells xenografted in BALB/c athymic nude mouse assessed as percent tumor regression at 0.3 mg/kg, po administered once daily for 2 weeks", "format": "functional", "in_short": "(§3)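 Nude BALB/c mice, 5-6 weeks old, under SPF conditions, were implanted s.c. in the right flank with 6×10^6 SNU-5 cells. Groups were sorted at 100-200 mm³, n=6, with vehicle controls. Oral dosing once daily for 2 weeks. Percent tumor regression = 100% × (treated day 0 − treated final)/treated day 0. Mean±SEM, Student's t-test.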"}, "SNU-5 [7]": {"system": "SNU-5", "experiment": "Antitumor activity against human SNU5 cells xenografted in BALB/c athymic nude mouse assessed as tumor regression at 3 mg/kg, po administered once daily for 2 weeks", "format": "functional", "in_short": "as §3"}}, "note": "pIC50: −log10 of the molar value.", "data": [{"smiles": "CC(c1cc2cc(-c3cnn(C)c3)cnc2cc1F)n1nnc2ncc(-c3cnn(CCO)c3)nc21", "note": "(stereo in doubt; 14)", "values": [{"measurement": "remaining at 0.5 h, 1 µM", "setting": "[1]", "value": 95, "unit": "%"}, {"measurement": "inhibition at 20 min, 10 µM", "setting": "CYP2C9", "value": "< 50", "unit": "%"}, {"measurement": "inhibition at 20 min, 10 µM", "setting": "CYP1A2", "value": "< 50", "unit": "%"}, {"measurement": "inhibition at 10 µM", "setting": "CYP2C19", "value": "< 50", "unit": "%"}, {"measurement": "inhibition at 10 µM", "setting": "CYP2D6", "value": "< 50", "unit": "%"}, {"measurement": "F", "setting": "Rattus norvegicus", "value": 12.1, "unit": "%"}, {"measurement": "pIC50", "setting": "[2]", "value": "< 4.52"}, {"measurement": "pIC50", "setting": "[3]", "value": 4.74}, {"measurement": "pIC50", "setting": "Ephrin type-A receptor 2", "value": "< 4.52"}, {"measurement": "pIC50", "setting": "[4]", "value": "< 4.52"}, {"measurement": "pIC50", "setting": "[5]", "value": "< 4.52"}, {"measurement": "Activity", "setting": "SNU-5 [6]", "value": 34, "unit": "%"}, {"measurement": "Activity", "setting": "SNU-5 [7]", "value": 87.9, "unit": "%"}]}]}
